Results reported in ChEMBL document CHEMBL3588831, “Synthesis and in Vivo Evaluation of [123I]Melanin-Targeted Agents” (J Med Chem, 2015).

Legend:
Conditions in all cases: in vivo; call rule not given here
[1] = system: Brain; test: Drug distribution in brain of C57BL/6J mouse bearing mouse B16F0 cells at 18 to 20 MBq, iv measured over 72 hrs by SPECT imaging study; type: ADME, organism-based
Method in brief: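 Female C57BL/6J mice bearing s.c. B16F0 tumors (11 days growth) received 18−20 MBq in 100 μL via lateral tail vein (n = 3). Isoflurane anesthesia (5% induction, 2−2.5% maintenance) on a 37 °C heating pad. Planar γ-camera imaging at 10−60 min (5 min frames), 3 and 6 h, 24, 48 and 72 h. Radioactivity localization assessed visually.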

[2] = Drug distribution in eyes of C57BL/6J mouse bearing mouse B16F0 cells at 18 to 20 MBq, iv measured over 72 hrs by SPECT imaging study; type: ADME, organism-based, Eye
Method in brief: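 Female C57BL/6J mice (5–6 weeks) were inoculated s.c. on the left flank with 3 × 10^5 B16F0 cells in PBS and used after 11 days, with tumors 2–12 mm. Each received 18–20 MBq in 100 μL by lateral tail vein (n = 3 per tracer). Planar SPECT was done under isoflurane at 10–60 min, 3, 6, 24, 48 and 72 h. ROI pixel values were decay-corrected.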

[3] = system: Mus musculus; test: Biodistribution in tumor of C57BL/6J mouse bearing mouse B16F0 cells at 0.37 to 1.85 MBq, iv after 1 hr by gamma counting method; type: ADME, organism-based
Method in brief: (§1)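 Female C57BL/6J mice (5−6 weeks), s.c. inoculated on left flank with 3 × 10^5 B16F0 cells in Ca2+/Mg2+-free PBS, used 11 days later (tumors 2−12 mm). Radiotracer given via tail vein in 100 μL (~0.37 MBq for 1−24 h, 1.85 MBq for 48 h). Organs dissected, weighed, γ-counted, decay corrected. Expressed as % ID/g against injected-dose dilutions. Mean ± SEM, n = 5.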

[4] = system: Mus musculus; test: Biodistribution in tumor of C57BL/6J mouse bearing mouse B16F0 cells at 0.37 to 1.85 MBq, iv after 6 hrs by gamma counting method; type: ADME, organism-based; method in brief: as §1
[5] = system: Mus musculus; test: Biodistribution in tumor of C57BL/6J mouse bearing mouse B16F0 cells at 0.37 to 1.85 MBq, iv after 24 hrs by gamma counting method; type: ADME, organism-based; method in brief: as §1
[6] = system: Mus musculus; test: Biodistribution in eyes of C57BL/6J mouse bearing mouse B16F0 cells at 0.37 to 1.85 MBq, iv after 1 hr by gamma counting method; type: ADME, organism-based, Eye; method in brief: as §1
[7] = system: Mus musculus; test: Biodistribution in eyes of C57BL/6J mouse bearing mouse B16F0 cells at 0.37 to 1.85 MBq, iv after 6 hrs by gamma counting method; type: ADME, organism-based, Eye; method in brief: as §1
[8] = system: Mus musculus; test: Biodistribution in eyes of C57BL/6J mouse bearing mouse B16F0 cells at 0.37 to 1.85 MBq, iv after 48 hrs by gamma counting method; type: ADME, organism-based, Eye; method in brief: as §1
[9] = system: Mus musculus; test: Biodistribution in large gastrointestinal tract of C57BL/6J mouse bearing mouse B16F0 cells at 0.37 to 1.85 MBq, iv after 1 hr by gamma counting method; type: ADME, organism-based, Large intestine; method in brief: as §1
[10] = system: Mus musculus; test: Biodistribution in large gastrointestinal tract of C57BL/6J mouse bearing mouse B16F0 cells at 0.37 to 1.85 MBq, iv after 6 hrs by gamma counting method; type: ADME, organism-based; method in brief: as §1
[11] = system: Mus musculus; test: Biodistribution in small gastrointestinal tract of C57BL/6J mouse bearing mouse B16F0 cells at 0.37 to 1.85 MBq, iv after 3 hrs by gamma counting method; type: ADME, organism-based, Small intestine; method in brief: as §1
[12] = system: Mus musculus; test: Biodistribution in small gastrointestinal tract of C57BL/6J mouse bearing mouse B16F0 cells at 0.37 to 1.85 MBq, iv after 16 hrs by gamma counting method; type: ADME, organism-based, Small intestine; method in brief: as §1
[13] = system: Mus musculus; test: Biodistribution in thyroid gland of C57BL/6J mouse bearing mouse B16F0 cells at 0.37 to 1.85 MBq, iv after 1 hr by gamma counting method; type: ADME, organism-based; method in brief: as §1
[14] = system: Mus musculus; test: Biodistribution in thyroid gland of C57BL/6J mouse bearing mouse B16F0 cells at 0.37 to 1.85 MBq, iv after 3 hrs by gamma counting method; type: ADME, organism-based; method in brief: as §1
[15] = system: Mus musculus; test: Biodistribution in thyroid gland of C57BL/6J mouse bearing mouse B16F0 cells at 0.37 to 1.85 MBq, iv after 16 hrs by gamma counting method; type: ADME, organism-based; method in brief: as §1
[16] = system: Mus musculus; test: Biodistribution in thyroid gland of C57BL/6J mouse bearing mouse B16F0 cells at 0.37 to 1.85 MBq, iv after 48 hrs by gamma counting method; type: ADME, organism-based; method in brief: as §1
[17] = system: Spleen; test: Biodistribution in spleen of C57BL/6J mouse bearing mouse B16F0 cells at 0.37 to 1.85 MBq, iv after 16 hrs by gamma counting method; type: ADME, organism-based; method in brief: as §1
[18] = system: Spleen; test: Biodistribution in spleen of C57BL/6J mouse bearing mouse B16F0 cells at 0.37 to 1.85 MBq, iv after 48 hrs by gamma counting method; type: ADME, organism-based; method in brief: as §1
[19] = system: Liver; test: Biodistribution in liver of C57BL/6J mouse bearing mouse B16F0 cells at 0.37 to 1.85 MBq, iv after 6 hrs by gamma counting method; type: ADME, organism-based; method in brief: as §1
[20] = system: Liver; test: Biodistribution in liver of C57BL/6J mouse bearing mouse B16F0 cells at 0.37 to 1.85 MBq, iv after 48 hrs by gamma counting method; type: ADME, organism-based; method in brief: as §1
[21] = system: Kidney; test: Biodistribution in kidney of C57BL/6J mouse bearing mouse B16F0 cells at 0.37 to 1.85 MBq, iv after 1 hr by gamma counting method; type: ADME, organism-based; method in brief: as §1
[22] = system: Kidney; test: Biodistribution in kidney of C57BL/6J mouse bearing mouse B16F0 cells at 0.37 to 1.85 MBq, iv after 16 hrs by gamma counting method; type: ADME, organism-based; method in brief: as §1
[23] = system: Kidney; test: Biodistribution in kidney of C57BL/6J mouse bearing mouse B16F0 cells at 0.37 to 1.85 MBq, iv after 24 hrs by gamma counting method; type: ADME, organism-based; method in brief: as §1
[24] = system: Kidney; test: Biodistribution in kidney of C57BL/6J mouse bearing mouse B16F0 cells at 0.37 to 1.85 MBq, iv after 48 hrs by gamma counting method; type: ADME, organism-based; method in brief: as §1
[25] = system: Mus musculus; test: Whole body clearance in C57BL/6J mouse bearing mouse B16F0 cells at 0.37 to 1.85 MBq, iv after 16 hrs by gamma counting method; type: ADME, organism-based
[26] = Ratio of AUC in tumor to eyes of C57BL/6J mouse bearing mouse B16F0 cells at 0.37 to 1.85 MBq, iv by gamma counting method; type: ADME, organism-based
Method in brief: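 Biodistribution in B16F0-bearing C57BL/6J mice given i.v. tail-vein tracer (~0.37 MBq for 1–24 h, 1.85 MBq for 48 h). Sacrifice at 1, 3, 6, 16, 24 and 48 h, then organs dissected, weighed and γ-counted as decay-corrected % ID/g. Tumor AUC divided by each organ AUC; mean of ratios ± SEM, n = 5.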

| Drug uptake [1] | Drug uptake [2] | Drug uptake [3] [% ID/g] | Drug uptake [4] [% ID/g] | Drug uptake [5] [% ID/g] | Drug uptake [6] [% ID/g] | Drug uptake [7] [% ID/g] | Drug uptake [8] [% ID/g] | Drug uptake [9] [% ID/g] | Drug uptake [10] [% ID/g] | Drug uptake [11] [% ID/g] | Drug uptake [12] [% ID/g] | Drug uptake [13] [% ID/g] | Drug uptake [14] [% ID/g] | Drug uptake [15] [% ID/g] | Drug uptake [16] [% ID/g] | Drug uptake [17] [% ID/g] | Drug uptake [18] [% ID/g] | Drug uptake [19] [% ID/g] | Drug uptake [20] [% ID/g] | further results | Compound |
| --- | --- | --- | --- | --- | --- | --- | --- | --- | --- | --- | --- | --- | --- | --- | --- | --- | --- | --- | --- | --- | --- |
| Not Active | Active | 10.3 | 10.4 | 7.8 | 18.2 | 21.8 | 15.8 | 3.5 | 23.1 | 15.2 | 0.5 | 1.9 | 1.5 | 1 | 3.4 | 0.2 | 0.09 | 3.1 | 0.2 | Drug uptake [21]: 15.8 % ID/g; Drug uptake [22]: 1 % ID/g; Drug uptake [23]: 0.5 % ID/g; Drug uptake [24]: 0.2 % ID/g; CL [25]: > 98%; Ratio [26]: 0.42 | O=C(CN1Cc2ccccc2C1=O)N1C[C@H]2CN(Cc3ccc([123I])cc3)C[C@H]2C1 |
| Not Active | Active | 19.2 | 32.5 | 12.9 | 40.3 | 52.8 | 19 | 7.9 | 87.1 | 63.8 | 1.4 | 5.1 | 2.7 | 2.5 | 2.1 | 0.3 | 0.05 | 6.3 | 0.2 | Drug uptake [21]: 15.6 % ID/g; Drug uptake [22]: 1.2 % ID/g; Drug uptake [23]: 1 % ID/g; Drug uptake [24]: 0.4 % ID/g; CL [25]: > 98%; Ratio [26]: 0.52 | O=C(c1ccc2c(n1)NCCC2)N1CCN(Cc2ccc([123I])cc2)CC1 |
| Not Active | Active | 17.1 | 19.4 | 14.4 | 32 | 37.2 | 31.6 | 3.2 | 18.6 | 14.1 | 1.3 | 2.3 | 2.2 | 1.6 | 5.3 | 0.8 | 0.2 | 10.1 | 0.7 | Drug uptake [21]: 7.5 % ID/g; Drug uptake [22]: 1.6 % ID/g; Drug uptake [23]: 1.4 % ID/g; Drug uptake [24]: 0.5 % ID/g; CL [25]: > 98%; Ratio [26]: 0.47 | O=C(c1ccc2cccnc2n1)N1CCN(Cc2ccc([123I])cc2)CC1 |
| Not Active | Active | 6.2 | 18.1 | 15.2 | 13.7 | 28.1 | 38.7 | 6.6 | 17.6 | 12 | 3.7 | 3.4 | 3.4 | 2.3 | 2.4 | 1.3 | 0.1 | 35.1 | 1.9 | Drug uptake [21]: 8 % ID/g; Drug uptake [22]: 1.8 % ID/g; Drug uptake [23]: 1.9 % ID/g; Drug uptake [24]: 0.3 % ID/g; CL [25]: > 98%; Ratio [26]: 0.44 | O=C(CN1Cc2ccccc2C1=O)NC1CCN(Cc2ccc([123I])cc2)CC1 |
